The record followed here is ChEMBL document CHEMBL1129335, “Synthesis and structure-activity relationships of 2-substituted D-tryptophan-containing peptidic endothelin receptor antagonists: importance of the C-2 substituent of the D-tryptophan residue for endothelin A and B receptor subtype selectivity” (J Med Chem, 1996).

Experiment [1] concerns the target T1, Endothelin-1 receptor (Homo sapiens, UniProt P25101).
T1 sequence (P25101 whole entry): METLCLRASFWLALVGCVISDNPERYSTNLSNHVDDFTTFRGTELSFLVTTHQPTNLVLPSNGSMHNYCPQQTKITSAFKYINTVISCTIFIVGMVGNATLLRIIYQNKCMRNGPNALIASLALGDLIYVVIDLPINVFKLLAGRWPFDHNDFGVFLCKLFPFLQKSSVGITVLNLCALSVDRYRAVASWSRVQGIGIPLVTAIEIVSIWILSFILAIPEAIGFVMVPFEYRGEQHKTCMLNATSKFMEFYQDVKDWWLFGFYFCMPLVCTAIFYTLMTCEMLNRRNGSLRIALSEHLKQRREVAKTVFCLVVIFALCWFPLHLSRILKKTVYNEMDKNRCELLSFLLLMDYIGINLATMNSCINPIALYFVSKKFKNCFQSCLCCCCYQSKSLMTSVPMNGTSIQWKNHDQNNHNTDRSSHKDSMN
As to the kind of experiment: Binding affinity towards Endothelin A receptor in human neuroblastoma-derived cell line SK-N-MC membranes. It counts as cell-based. The essentials: (§1)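 Membrane binding assay on human receptors. ETA came from the neuroblastoma-derived line SK-N-MC and ETB from Girardi heart cells. Inhibition was expressed as IC50.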

In experiment [2] the target is T2, Endothelin receptor type B (Sus scrofa, UniProt P35463).
T2 sequence (P35463 whole entry): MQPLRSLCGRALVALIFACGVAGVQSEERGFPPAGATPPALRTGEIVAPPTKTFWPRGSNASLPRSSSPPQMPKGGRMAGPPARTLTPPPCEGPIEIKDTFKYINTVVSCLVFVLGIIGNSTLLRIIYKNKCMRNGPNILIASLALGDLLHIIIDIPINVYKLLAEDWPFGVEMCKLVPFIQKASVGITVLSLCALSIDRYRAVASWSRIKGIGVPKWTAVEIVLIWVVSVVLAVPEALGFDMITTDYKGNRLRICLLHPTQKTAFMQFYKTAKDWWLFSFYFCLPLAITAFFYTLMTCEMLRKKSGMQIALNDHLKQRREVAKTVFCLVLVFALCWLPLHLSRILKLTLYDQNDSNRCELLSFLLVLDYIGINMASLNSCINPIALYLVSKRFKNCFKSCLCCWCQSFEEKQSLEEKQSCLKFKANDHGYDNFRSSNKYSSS
The experiment in a line: Binding affinity towards endothelin B receptor in porcine cerebellum membranes. It counts as cell membranes, Membrane. In a few lines:
(§2)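 Competitive binding in porcine membranes: aortic smooth muscle for ETA and cerebellum for ETB, run by a previously reported method. Variation was generally within 10%.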

Experiment [3] addresses T3, Endothelin-1 receptor (Sus scrofa, UniProt Q29010).
T3 sequence (Q29010 whole entry): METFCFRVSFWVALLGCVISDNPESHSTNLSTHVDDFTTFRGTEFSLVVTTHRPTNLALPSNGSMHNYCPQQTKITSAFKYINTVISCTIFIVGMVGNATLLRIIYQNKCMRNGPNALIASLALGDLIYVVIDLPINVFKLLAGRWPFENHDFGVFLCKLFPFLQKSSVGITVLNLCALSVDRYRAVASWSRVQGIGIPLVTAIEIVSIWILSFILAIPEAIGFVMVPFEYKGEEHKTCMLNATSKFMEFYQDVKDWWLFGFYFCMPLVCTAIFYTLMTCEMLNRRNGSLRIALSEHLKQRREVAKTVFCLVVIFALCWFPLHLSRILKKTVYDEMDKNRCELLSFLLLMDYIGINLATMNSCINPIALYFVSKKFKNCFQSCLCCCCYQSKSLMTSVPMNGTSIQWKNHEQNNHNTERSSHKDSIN
As to the kind of experiment: Binding affinity towards endothelin A receptor in porcine aortic smooth muscle membranes. The essentials: as §2

In experiment [4] the target is T4, Endothelin receptor type B (Homo sapiens, UniProt P24530).
T4 sequence (P24530 whole entry): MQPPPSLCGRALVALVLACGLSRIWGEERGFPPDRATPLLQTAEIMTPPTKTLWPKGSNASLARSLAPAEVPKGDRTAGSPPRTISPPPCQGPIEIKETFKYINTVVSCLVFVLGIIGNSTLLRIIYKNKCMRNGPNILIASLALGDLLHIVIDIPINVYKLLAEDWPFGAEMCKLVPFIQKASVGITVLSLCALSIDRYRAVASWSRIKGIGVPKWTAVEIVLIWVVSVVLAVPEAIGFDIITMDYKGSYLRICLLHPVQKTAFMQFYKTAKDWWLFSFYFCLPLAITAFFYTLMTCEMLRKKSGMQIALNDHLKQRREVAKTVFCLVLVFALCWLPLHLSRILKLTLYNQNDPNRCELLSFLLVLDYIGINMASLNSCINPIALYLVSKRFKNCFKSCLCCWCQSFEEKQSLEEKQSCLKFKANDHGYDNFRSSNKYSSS
As to the kind of experiment: Binding affinity towards Endothelin B receptor in human girardi heart cell membranes. In a few lines:
as §1

A short description of experiment [5]: Ability to antagonize ET-A mediated vasoconstrictor activity in isolated porcine coronary arteries. It counts as functional. The following applies: read-out: pA2 (converted). The essentials:
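Isolated porcine coronary artery rings were contracted with ET-1, an ETA-mediated response, following a reported method. Antagonism was quantified as a pA2 value.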

Experiment [6] is described as follows: Ability to antagonize ET-1 mediated constriction in rabbit pulmonary arteries. It counts as functional, Oryctolagus cuniculus.
A short description of experiment [7]: Inhibitory activity against ET 1 induced calcium increase in human Girardi heart cells. It counts as functional, cell-based. The essentials: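 Intracellular Ca2+ rise in intact human Girardi heart cells was induced by ET-1, run by a reported method. Inhibition was expressed as IC50. Compounds were also applied alone at 100 µM to check for any rise in [Ca2+]i.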

A short description of experiment [8]: Antagonistic activity against Endothelin B receptor by BQ-3020 induced constriction in isolated rabbit pulmonary arteries. It counts as functional. Conditions: Oryctolagus cuniculus; read-out: pA2 (converted). In a few lines:
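Isolated rabbit pulmonary arteries were contracted with the ETB-selective agonist BQ-3020, following a previously reported protocol. Antagonist potency was given as pA2.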

Experiment [9] has as its target T4, Endothelin receptor type B. As to the kind of experiment: Binding affinity rowards Endothelin B receptor in human girardi heart cell membranes. In a few lines:
as §1

In general, IC50 refers to the concentration that inhibits the measured activity by half. Regarding `CSCCC(NC(=O)[C@@H](Cc1c(C)[nH]c2ccccc12)NC(=O)C(NC(=O)N1[C@H](C)CCC[C@@H]1C)C1CC1)C(=O)O` (some centres undefined), the IC50 was found to be 3 nM on Endothelin-1 receptor [1], 2.9 nM in [2], 1 nM on Endothelin-1 receptor [3] and 4 nM in [4].

On to `Cc1[nH]c2ccccc2c1C[C@H]1NC(=O)[C@H](C2CC2)NC(=O)[C@@H](C2CCCC2)NC(=O)[C@@H]2CCCN2C(=O)[C@@H](CC(=O)O)NC1=O`, for which the IC50 was 2.9 nM at Endothelin-1 receptor [1] (sk-n-mc), 59 nM in experiment [2], 1.8 nM at Endothelin-1 receptor [3] and 130 nM in experiment [4] (heart).

By pA2 is commonly meant a measure of antagonist potency on a negative log scale. A lower pA2 goes with lower antagonist potency. On to `CCCCC(NC(=O)[C@@H](Cc1c(Br)[nH]c2ccccc12)NC(=O)C(NC(=O)N1[C@H](C)CCC[C@@H]1C)C1CC1)C(=O)O` (some centres undefined), for which the Kb in [5] is 12.6 nM. Also, the IC50 at Endothelin-1 receptor [1] came out at 13 nM; in experiment [2], 0.81 nM; on Endothelin-1 receptor [3], 3.8 nM; in experiment [4], 1.1 nM. For the same molecule, the pA2 in [6] was found to be 6.4.

With `CCCCC(NC(=O)[C@@H](Cc1c(C#N)[nH]c2ccccc12)NC(=O)C(NC(=O)N1[C@H](C)CCC[C@@H]1C)C(C)C)C(=O)O` (some centres undefined), the IC50 on Endothelin-1 receptor [1] is 2400 nM; in experiment [7], 4 nM; in experiment [2], 2.3 nM; in experiment [4] it was 5 nM. In addition, the Kb in experiment [8] is 3.16 nM.

Turning to `O=C(O)C[C@H]1NC(=O)[C@@H](Cc2c(Br)[nH]c3ccccc23)NC(=O)[C@H](C2CC2)NC(=O)[C@@H](C2CCCC2)NC(=O)[C@@H]2CCCN2C1=O`, the Kb in experiment [5] is 31.6 nM. Moreover, the IC50 came out at 8.6 nM at Endothelin-1 receptor [1] (sk-n-mc), 15 nM in experiment [2], 4.9 nM at Endothelin-1 receptor [3] and 29 nM in experiment [4] (heart). The pA2 in [6] amounted to 5.7.

Take `CCSCC(NC(=O)[C@@H](Cc1c(Br)[nH]c2ccccc12)NC(=O)C(CC(C)C)NC(=O)N1[C@H](C)CCC[C@@H]1C)C(=O)O` (some centres undefined): the IC50 on Endothelin-1 receptor [1] is 6.4 nM; in experiment [2], 1.8 nM; on Endothelin-1 receptor [3], 1.9 nM; in experiment [9], 3.6 nM.
